Laboratory results reported in ChEMBL document CHEMBL5030529, “Rationally Modified Antimicrobial Peptides from the N-Terminal Domain of Human RNase 3 Show Exceptional Serum Stability” (J Med Chem, 2021).
pIC50: −log10 of the molar value. Values after ≈ are worked out from the molar mass of the structure shown. Active and inactive are the calls of the source. No cut-off for these calls is given here. Square brackets hold non-standard residues; d marks the D form. Peptide text beside a SMILES is read from it. Orn = NCCC[C@H](N)C(=O)O

Tests used:
[1] = tested on: Acinetobacter baumannii; assay: Antimicrobial activity against Acinetobacter baumannii assessed as bacterial growth inhibition incubated for 24 hrs
[2] = tested on: Escherichia coli; assay: Antimicrobial activity against clinical isolate Escherichia coli cf073 assessed as bacterial growth inhibition incubated in presence of serum for 24 hrs; format: functional
Outline: (§1)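 Broth microdilution in polypropylene plates in Mueller-Hinton medium, inoculum 5 × 10^5 CFU/mL, 37 °C for 24 h. […] MIC is the lowest peptide concentration with no growth. Values are the mean of three independent studies.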

[3] = tested on: Salmonella enterica; assay: Antimicrobial activity against Salmonella enterica assessed as bacterial growth inhibition incubated in presence of serum for 24 hrs; format: functional
Outline: as §1

[4] = tested on: Cell membrane; assay: Induction of membrane depolarization in Escherichia coli at 0.4 uM incubated 20 to 30 mins under dark by Eclipse fluorescence spectrometry; format: subcellular; conditions: time 20-30 min
Outline: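 Exponential-phase E. coli (OD 0.2–0.4) was washed in 5 mM HEPES, 20 mM glucose, 100 mM KCl, pH 7.2, and resuspended to OD 0.05. DiSC3(5) was added at 0.4 μM final and equilibrated in the dark for 20–30 min to a stable baseline. Peptide was then added and dye release was followed by fluorescence at ex 625 nm / em 666 nm.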

[5] = Hemolytic activity in horse RBC assessed as hemolysis at 250 uM relative to control; format: ADME, tissue-based, Equus caballus; conditions: erythrocyte
Outline: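 Horse erythrocytes were diluted 10-fold in PBS and washed by three spins at 800g. They were incubated with peptides for 4 h at 37 °C, and supernatant absorbance was read at 540 nm. Percent hemolysis is relative to total lysis with 1% Triton X-100. Values are the mean of three independent studies.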

[6] = tested on: Pseudomonas aeruginosa; assay: Antimicrobial activity against clinical isolate Pseudomonas aeruginosa 827651 assessed as bacterial growth inhibition incubated in presence of serum for 24 hrs; format: functional
Outline: as §1

[7] = tested on: Pseudomonas aeruginosa; assay: Antimicrobial activity against clinical isolate Pseudomonas aeruginosa 827632 assessed as bacterial growth inhibition incubated in presence of serum for 24 hrs; format: functional
Outline: as §1

[8] = tested on: Cell membrane; assay: Induction of membrane damage in Escherichia coli assessed as loss of membrane integrity by measuring blebs at 10 uM incubated for 2 hrs by Electron scanning microscopy; format: subcellular
Outline: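 E. coli was grown in LB at 37 °C to OD600 0.4 and exposed to 10 μM peptide for 2 h at room temperature. Cells were collected on 0.1 μm filters, fixed in 2.5% glutaraldehyde in cacodylate buffer pH 7.4 and post-fixed in 1% OsO4. Samples were dehydrated in ethanol, coated with gold–palladium and imaged at 15 kV.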

[9] = tested on: Acinetobacter baumannii; assay: Antimicrobial activity against clinical isolate Acinetobacter baumannii 3880 assessed as bacterial growth inhibition incubated in presence of serum for 24 hrs; format: functional
Outline: as §1

[10] = tested on: Salmonella typhimurium; assay: Antimicrobial activity against clinical isolate Salmonella typhimurium 324 assessed as bacterial growth inhibition incubated in presence of serum for 24 hrs; format: functional, Salmonella enterica subsp. enterica serovar Typhimurium; conditions: Salmonella enterica
Outline: as §1

[11] = tested on: Escherichia coli; assay: Antimicrobial activity against clinical isolate Escherichia coli 116878 assessed as bacterial growth inhibition incubated in presence of serum for 24 hrs; format: functional
Outline: as §1

[12] = tested on: Salmonella typhimurium; assay: Antimicrobial activity against clinical isolate Salmonella typhimurium 365 assessed as bacterial growth inhibition incubated in presence of serum for 24 hrs; format: functional, Salmonella enterica subsp. enterica serovar Typhimurium; conditions: Salmonella enterica
Outline: as §1

[13] = tested on: Acinetobacter baumannii; assay: Antimicrobial activity against clinical isolate Acinetobacter baumannii 3862 assessed as bacterial growth inhibition incubated in presence of serum for 24 hrs; format: functional
Outline: as §1

[14] = tested on: Escherichia coli; assay: Antimicrobial activity against Escherichia coli assessed as bacterial growth inhibition incubated for 24 hrs
[15] = tested on: Pseudomonas sp.; assay: Antimicrobial activity against Pseudomonas sp assessed as bacterial growth inhibition incubated in presence of serum for 24 hrs; format: functional
Outline: as §1

[16] = Stability in human serum assessed as half life by LC-MS analysis; format: ADME, cell-free
Outline: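 1 mM peptide stocks in water were mixed 1:1 (v/v) with human serum. Aliquots were taken at set times and digestion was stopped by acetonitrile precipitation. Serum proteins were removed by centrifugation, and intact peptide and fragments in the supernatant were analysed by LC–MS. Half-life values are the mean of three independent studies.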

[17] = tested on: Shigella flexneri; assay: Antimicrobial activity against Shigella flexneri assessed as bacterial growth inhibition incubated in presence of serum for 24 hrs; format: functional
Outline: as §1

[18] = tested on: MRC5; assay: Cytotoxicity against human MRC5 cells assessed as cell growth inhibition measured after 4 hrs by MTT assay; format: cell-based; conditions: MRC5, 4 h
Outline: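 MRC-5 fibroblasts were grown in MEMα with 10% FBS, seeded at 3 × 10^4 cells/well and left overnight to adhere. Cells were exposed to two-fold peptide serial dilutions for 4 h, then given medium with MTT at 0.4 mg/mL for 150 min. Formazan was dissolved in DMSO and read at 600 nm. Values are the mean of three independent studies.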

[19] = tested on: Acinetobacter baumannii; assay: Antimicrobial activity against clinical isolate Acinetobacter baumannii 3879 assessed as bacterial growth inhibition incubated in presence of serum for 24 hrs; format: functional
Outline: as §1

[20] = Retention time of the compound by HPLC analysis; format: physicochemical
Outline: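 Analytical RP-HPLC on a C18 column (4.6 × 50 mm, 3 μm) with a linear gradient of 0–60% acetonitrile (0.036% TFA) into water (0.045% TFA) over 15 min. Flow was 1 mL/min with UV detection at 220 nm.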

[21] = tested on: Acinetobacter baumannii; assay: Antimicrobial activity against clinical isolate Acinetobacter baumannii 3878 assessed as bacterial growth inhibition incubated in presence of serum for 24 hrs; format: functional
Outline: as §1

Molecule	MIC [1]	MIC [2]	MIC [3]	Activity [4]	Activity [5]	MIC [6]	MIC [7]	Activity [8]	MIC [9]	MIC [10]	MIC [11]	MIC [12]	MIC [13]	MIC [14]	MIC [15]	half-life [16]	MIC [17]	pIC50 [18]	MIC [19]	Retention_time [20]	further results
CC[C@H](C)[C@H](NC(=O)[C@H](C)NC(=O)[C@H](CCCN)NC(=O)[C@H](CCSC)NC(=O)[C@H](C)NC(=O)[C@@H](NC(=O)[C@@H](NC(=O)[C@H](CCCN)NC(=O)[C@@H]1CCCN1C(=O)[C@H](CO)NC(=O)[C@@H](NC(=O)[C@H](Cc1c[nH]cn1)NC(=O)[C@H](CCC(N)=O)NC(=O)[C@@H](NC(=O)[C@H](C)NC(=O)[C@H](Cc1ccccc1)NC(=O)[C@H](Cc1c[nH]c2ccccc12)NC(=O)[C@H](CCC(N)=O)NC(=O)[C@H](C)NC(=O)[C@H](CCCN)NC(=O)[C@@H](NC(=O)[C@H](Cc1ccccc1)NC(=O)[C@H]1CCCN1C(=O)[C@H](N)CCCN)[C@@H](C)O)[C@@H](C)CC)[C@@H](C)CC)[C@@H](C)O)[C@@H](C)CC)C(=O)N[C@@H](CC(N)=O)C(=O)N[C@@H](CC(N)=O)C(=O)N[C@@H](Cc1ccc(O)cc1)C(=O)N[C@@H](CCCN)C(=O)N[C@@H](Cc1c[nH]c2ccccc12)C(=O)N[C@@H](CCCN)C(=O)O	6.25 µM (≈ 21.9 µg/mL)	3.13 µM	25 µM	Active	3.6%	100 µM	25 µM	Active	6.25 µM	25 µM	6.25 µM	25 µM	0.78 µM	3.13 µM (≈ 11 µg/mL)	1.56 µM	> 480 min	6.25 µM	3.77	1.56 µM	10.8 min	MIC [21]: 0.78 µM
H-RPFTRAQWFAIQHISPRTIAMRAINNYRWR-OH	1.56 µM	3.13 µM	12.5 µM	Active	44%	25 µM	12.5 µM	Active	1.56 µM	6.25 µM	6.25 µM	6.25 µM	0.78 µM	1.56 µM	1.56 µM	12.3 min	3.13 µM	4.64	1.56 µM	8.9 min	MIC [21]: 1.56 µM
CC[C@H](C)[C@H](NC(=O)[C@H](C)NC(=O)[C@H](CCCN)NC(=O)[C@H](CCSC)NC(=O)[C@H](C)NC(=O)[C@@H](NC(=O)[C@@H](NC(=O)[C@H](CCCN)NC(=O)[C@@H]1CCCN1C(=O)[C@H](CO)NC(=O)[C@@H](NC(=O)[C@H](Cc1c[nH]cn1)NC(=O)[C@H](CCC(N)=O)NC(=O)[C@@H](NC(=O)[C@H](C)NC(=O)[C@H](Cc1ccccc1)NC(=O)[C@H](Cc1c[nH]c2ccccc12)NC(=O)[C@H](CCC(N)=O)NC(=O)[C@H](C)NC(=O)[C@H](CCCN)NC(=O)[C@@H](NC(=O)[C@@H](N)Cc1ccccc1)[C@@H](C)O)[C@@H](C)CC)[C@@H](C)CC)[C@@H](C)O)[C@@H](C)CC)C(=O)N[C@@H](CC(N)=O)C(=O)N[C@@H](CC(N)=O)C(=O)N[C@@H](Cc1ccc(O)cc1)C(=O)N[C@@H](CCCN)C(=O)N[C@@H](Cc1c[nH]c2ccccc12)C(=O)N[C@@H](CCCN)C(=O)O (H-FT[Orn]AQWFAIQHISP[Orn]TIAM[Orn]AINNY[Orn]W[Orn]-OH)	> 100 µM		> 100 µM		11%									25 µM (≈ 82.4 µg/mL)	25 µM	> 480 min	50 µM	< 3.52		10.8 min	
CC[C@H](C)[C@H](NC(=O)[C@H](C)NC(=O)[C@H](CCCN)NC(=O)[C@H](CCSC)NC(=O)[C@H](C)NC(=O)[C@@H](NC(=O)[C@@H](NC(=O)[C@H](CCCN)NC(=O)[C@@H]1CCCN1C(=O)[C@H](CO)NC(=O)[C@@H](NC(=O)[C@H](Cc1c[nH]cn1)NC(=O)[C@H](CCC(N)=O)NC(=O)[C@@H](NC(=O)[C@H](C)NC(=O)[C@H](Cc1ccccc1)NC(=O)[C@H](Cc1c[nH]c2ccccc12)NC(=O)[C@H](CCC(N)=O)NC(=O)[C@H](C)NC(=O)[C@H](CCCN)NC(=O)[C@@H](NC(=O)[C@H](Cc1ccccc1)NC(=O)[C@@H]1CCCN1C(=O)[C@@H](N)CCCN)[C@@H](C)O)[C@@H](C)CC)[C@@H](C)CC)[C@@H](C)O)[C@@H](C)CC)C(=O)N[C@@H](CC(N)=O)C(=O)N[C@@H](CC(N)=O)C(=O)N[C@@H](Cc1ccc(O)cc1)C(=O)N[C@@H](CCCN)C(=O)N[C@@H](Cc1c[nH]c2ccccc12)C(=O)N[C@@H](CCCN)C(=O)O	6.25 µM (≈ 21.9 µg/mL)		25 µM	Active	10%			Active						6.25 µM (≈ 21.9 µg/mL)	6.25 µM	29.1 min	12.5 µM	3.95		8.4 min	
CC[C@H](C)[C@H](NC(=O)[C@H](CCCCN)NC(=O)[C@H](CCC(=O)O)NC(=O)[C@H](CCCCN)NC(=O)[C@H](CO)NC(=O)[C@H](CCCCN)NC(=O)[C@H](CCCNC(=N)N)NC(=O)[C@H](Cc1ccccc1)NC(=O)[C@H](Cc1ccccc1)NC(=O)[C@H](CC(=O)O)NC(=O)CNC(=O)[C@H](CC(C)C)NC(=O)[C@@H](N)CC(C)C)C(=O)NCC(=O)N[C@@H](CCCCN)C(=O)N[C@@H](CCC(=O)O)C(=O)N[C@@H](Cc1ccccc1)C(=O)N[C@@H](CCCCN)C(=O)N[C@@H](CCCNC(=N)N)C(=O)N[C@H](C(=O)N[C@H](C(=O)N[C@@H](CCC(N)=O)C(=O)N[C@@H](CCCNC(=N)N)C(=O)N[C@H](C(=O)N[C@@H](CCCCN)C(=O)N[C@@H](CC(=O)O)C(=O)N[C@@H](Cc1ccccc1)C(=O)N[C@@H](CC(C)C)C(=O)N[C@@H](CCCNC(=N)N)C(=O)N[C@@H](CC(N)=O)C(=O)N[C@@H](CC(C)C)C(=O)N[C@H](C(=O)N1CCC[C@H]1C(=O)N[C@@H](CCCNC(=N)N)C(=O)N[C@H](C(=O)N[C@@H](CCC(=O)O)C(=O)N[C@@H](CO)C(=O)O)[C@@H](C)O)C(C)C)[C@@H](C)CC)C(C)C)[C@@H](C)CC				Active				Active													
CC[C@H](C)[C@H](NC(=O)[C@H](C)NC(=O)[C@H](CCCN)NC(=O)[C@H](CCSC)NC(=O)[C@H](C)NC(=O)[C@@H](NC(=O)[C@@H](NC(=O)[C@H](CCCN)NC(=O)[C@@H]1CCCN1C(=O)[C@H](CO)NC(=O)[C@@H](NC(=O)[C@H](Cc1c[nH]cn1)NC(=O)[C@H](CCC(N)=O)NC(=O)[C@@H](NC(=O)[C@H](C)NC(=O)[C@H](Cc1ccccc1)NC(=O)[C@H](Cc1c[nH]c2ccccc12)NC(=O)[C@H](CCC(N)=O)NC(=O)[C@H](C)NC(=O)[C@H](CCCN)NC(=O)[C@@H](NC(=O)[C@H](Cc1ccccc1)NC(=O)[C@H]1CCCN1C(=O)[C@@H](N)CCCN)[C@@H](C)O)[C@@H](C)CC)[C@@H](C)CC)[C@@H](C)O)[C@@H](C)CC)C(=O)N[C@@H](CC(N)=O)C(=O)N[C@@H](CC(N)=O)C(=O)N[C@@H](Cc1ccc(O)cc1)C(=O)N[C@@H](CCCN)C(=O)N[C@@H](Cc1c[nH]c2ccccc12)C(=O)N[C@@H](CCCN)C(=O)O	12.5 µM (≈ 43.8 µg/mL)	6.25 µM	50 µM	Active	1.1%	25 µM	> 100 µM	Active	12.5 µM	25 µM	25 µM	25 µM	1.56 µM	3.13 µM (≈ 11 µg/mL)	1.56 µM	> 480 min	50 µM	3.64	3.13 µM	10.9 min	MIC [21]: 0.78 µM
